Most compounds without a hit are left out; they make up all but 2.7% or so of the library.
PLK1 inh: inhibitors of human PLK1 kinase | P53350 | 97,000 compounds, 0.53% hits | inhibition, % at 10 µM | recombinant PLK1 kinase, TR-FRET peptide phosphorylation;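 active means inhibition of 50% or more in the single-concentration screen; inactive means inhibition below 50%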
Target sequence (P53350 whole entry, looked up): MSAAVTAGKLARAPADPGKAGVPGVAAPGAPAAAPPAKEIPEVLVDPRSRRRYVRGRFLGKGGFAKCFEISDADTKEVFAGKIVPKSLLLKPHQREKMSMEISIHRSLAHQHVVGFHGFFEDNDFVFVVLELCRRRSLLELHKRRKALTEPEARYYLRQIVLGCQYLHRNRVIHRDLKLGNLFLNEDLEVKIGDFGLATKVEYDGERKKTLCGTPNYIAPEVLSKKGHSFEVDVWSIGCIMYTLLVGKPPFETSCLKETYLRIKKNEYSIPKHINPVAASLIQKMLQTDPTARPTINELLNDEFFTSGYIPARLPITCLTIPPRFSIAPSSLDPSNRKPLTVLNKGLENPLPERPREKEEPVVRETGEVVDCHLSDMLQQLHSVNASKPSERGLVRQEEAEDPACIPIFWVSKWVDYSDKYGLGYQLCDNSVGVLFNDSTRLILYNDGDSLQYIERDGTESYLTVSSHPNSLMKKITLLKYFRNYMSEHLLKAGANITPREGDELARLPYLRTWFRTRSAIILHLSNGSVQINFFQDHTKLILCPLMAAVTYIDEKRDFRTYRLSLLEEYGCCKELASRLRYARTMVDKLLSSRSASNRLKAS
PLK1 PBD inh: Plk1 (human) PBD binding inhibition; P53350; Plk1 PBD phosphopeptide binding, fluorescence polarization; inhibition, %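 (tested at about 20 µM)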; 97,000 compounds, 0.13% hits; in the data active means inhibition above about 34%, passing the limit was not always enough
DAT uptake mod: human DAT dopamine uptake with cocaine, either direction; Q01959; LLC-PK1 hDAT cells, [14C]-dopamine uptake with cocaine IC80; actives deviate in either direction; B-score at 10 µM; 110,000 compounds, 1.3% hits; AID 449768;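 active means Z score or B-score, a plate-position-corrected score, falls beyond the plate's 99.7% confidence bounds, in either direction; inactive means both scores lie inside the 99.7% bounds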
Rev-RRE block: inhibitors of HIV-1 Rev-RRE RNA interaction; AID 704; 97,000 compounds, 0.79% hits; Rev peptide-RRE RNA binding, FRET; P05866; inhibition, % at 8 µM;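 active means inhibition above the screen-wide mean plus 3 SD, cut at about 35% in these data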
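assay system = Cy5-tagged RRE RNA duplex with fluorescein-tagged Rev peptide | incubation = 5 + 15 min at 25 °C | also added = labelled Rev peptide | measure = % inhibition of FRET ratio versus controls | benchmarks = DMSO wells as 0% and neomycin B wells as 100% inhibition | measured by = FRET fluorescence readout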
LYP inh 2: inhibitors of human LYP (PTPN22) phosphatase; Q9Y2R2; 96,000 compounds, 0.21% hits; inhibition, % at 2 µM; recombinant LYP catalytic domain, DiFMUP fluorescence;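 active means inhibition at 2 µM at or above a set limit, the screen mean plus 3 SD, cut at about 24% in these data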
PTPN22 act: activators of human LYP (PTPN22) phosphatase; Q9Y2R2; recombinant LYP, DiFMUP fluorescence; 0 = plate median, 100 = signal doubled; activation, % at 2 µM; 96,000 compounds, 0.11% hits; AID 697;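 active means activation at 2 µM above a set limit, the mean plus 5 SD, cut at about 37% in these data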
Numbers stand for hits; . = inactive; / = no result shown; ! = a repeat was not active; [ ] = remark or other dose.

SMILES	PLK1 inh	PLK1 PBD inh	DAT uptake mod	Rev-RRE block	LYP inh 2	PTPN22 act
COc1ccccc1-n1cnc2cc(NCc3cccs3)ccc21	.	.	-2.5	.	.	.
CC1Cc2ccccc2N1C(=O)CSc1nnc(-c2ccccc2)c(-c2ccccc2)n1 (stereo not given)	.	.	.	.	.	.
Cn1cccc1/C=N/n1cnnc1	.	.	2.8	.	.	.
CCOC(=O)C(C)c1nc2ccccc2[nH]c1=O (stereo not given)	.	.	.	.	.	.
Cc1ccc(C(c2nnnn2CC2CCCO2)N2CCN(c3cccc(C)c3C)CC2)cc1 (stereo not given)	.	.	.	.	.	.
CCOC(=O)[C@@H]1CCNC[C@@H]1c1ccccc1	.	.	.	141.4[fluorescence artefact?]	.	.
CC(C)(C)NC(=O)C1CCCN(S(=O)(=O)c2cccc3cccnc23)C1 (stereo not given)	62	.	.	.	/	/
O=C1S/C(=C/c2ccc(N3CCOCC3)o2)C(=O)N1Cc1c(F)cccc1Cl	.	.	.	126[fluorescence artefact?]	.	.
CCCCNC(=O)CSc1nnc(-c2c[nH]c3ccccc23)n1CC1CCCO1 (stereo not given)	.	.	.	.	.	.
CCNC(=S)NNC(=O)c1cccn(Cc2ccc(Cl)cc2)c1=O	.	.	/	.	42	.
C=CCn1c(NC)cc(=O)n(C)c1=O	.	.	-9.1	.	.	.
Nc1nnc(-c2ccco2)s1	.	.	.	.	.	.
OCC[C@H]1C[C@@H](O)[C@H](O)[C@]2(CCCO2)O1	/	/	.	/	/	/
CC1(C)c2ssc(=S)c2-c2ccccc2N1C(=O)CSC1=NCCS1	.	.	.	.	.	.
Cc1ccc(N2C(=O)C(c3c(C)[nH]n(-c4ccccc4)c3=O)(C(F)(F)F)C3=C2CC(C)(C)CC3=O)cc1 (stereo not given)	.	.	-5.07	.	.	.
N#C/C(=C\c1ccc(N2CCCC2)c([N+](=O)[O-])c1)c1nc2ccccc2[nH]1	.	.	.	37.3	.	.
CCOC(=O)N1CCN(C(=O)c2ccc(CN(c3ccccc3)S(C)(=O)=O)cc2)CC1	.	.	.	.	.	.
COc1ccc(N=C2S/C(=C\c3ccc(N4CCOCC4)o3)C(=O)N2CCc2c[nH]c3ccccc23)cc1	.	.	.	131.3[fluorescence artefact?]	.	.
CC1(c2nnc(-c3ccc(F)cc3)o2)CC(c2ccc([N+](=O)[O-])cc2)=NO1 (stereo not given)	/	/	.	/	/	/
Cc1ccccc1-n1cnc2cc(NCc3cccs3)ccc21	.	.	.	.	.	.
CCCCN1C(=O)C2NN=C(C(=O)OC)C2C1=O (stereo not given)	.	.	.	.	.	.
CCCCC(=O)N(Cc1ccc(-c2ccccc2-c2nn[nH]n2)cc1)[C@H](C(=O)O)C(C)C	/	/	.	/	/	/
CC(=O)NS(=O)(=O)c1ccc(NC(=O)c2ccc(Br)o2)cc1	.	.	-8.4	.	.	.
O=C(CSCc1ccccc1)NNC(=S)Nc1cccc(Cl)c1Cl	.	.	.	.	.	.
CC(C)(C)CC(=O)N1CCC(c2nc3c(nnn3Cc3c(F)cccc3Cl)c(=O)[nH]2)CC1	.	.	.	.	.	.
SMILES	PLK1 inh	PLK1 PBD inh	DAT uptake mod	Rev-RRE block	LYP inh 2	PTPN22 act
CCn1c(=S)sc2c(=O)n(-c3ccccc3)c(SC)nc21	.	.	.	.	.	.
CN(C)c1ccc(/C=c2\sc3n(c2=O)CCCN=3)cc1	.	.	.	37	.	.
CCCCCN=Cc1c(C)[nH]n(-c2nc3ccccc3s2)c1=O	.	.	2.51	.	.	.
CC(=O)c1ccc(NC2OC(C)C(O)C(O)C2O)cc1 (stereo not given)	.	.	-2.78	.	.	.
CC(=O)c1cc(C#N)c(Oc2ccc(Cl)cc2Cl)nc1C	.	.	.	.	/	/
COc1ccc(-c2cc(C(=O)Nc3cc(OC)cc(C(=O)Nc4cccc(C(F)(F)F)c4)c3)[nH]n2)cc1	/	/	.	/	/	/
O=c1[nH]nc(Sc2ncnc3sccc23)n1CCc1ccccc1	.	.	/	.	.	.
Nc1nnc(SCC(=O)Nc2ccc(S(=O)(=O)N3CCOCC3)cc2)s1	.	.	.	.	26	.
Cc1c(Cc2c(Cl)cccc2Cl)c(=O)ccn1C(C)c1ccccc1 (stereo not given)	.	.	.	.	.	.
O=c1c2cnn(-c3ccccc3)c2nnn1Cc1ccccn1	.	.	2.7	.	.	.
CCN1C=CC2=C(C#N)C(N)C(C#N)(C#N)C(c3ccccc3C(F)(F)F)C2C1 (stereo not given)	.	.	.	58	.	.
Cc1cc(O)c(C(C)C)cc1NC(=O)c1cccc(Cl)c1	.	.	.	.	.	.
CC(=O)c1c(C)nn(CC(O)COc2ccc3c(c2)CCC3)c1C (stereo not given)	.	.	15	.	.	.
C#Cc1ccc([C@H]2C=C(C(=O)N3CCOCC3)O[C@@H](OCC)[C@@H]2CCCO)cc1	/	/	.	/	/	/
O=C(Cc1ccccc1F)Nc1nc(-c2cccs2)cs1	.	.	3.35	.	.	.
Cc1c(C(=O)NN2CCCCC2)nn(-c2ccc(Cl)cc2Cl)c1-c1ccc(I)cc1	/	/	.	/	/	/
Cc1sc2ncnc(OCC(=O)NCC3CCCO3)c2c1C (stereo not given)	.	.	-3.27	.	.	.
CCSc1nnc2n(-c3ccc(OC)cc3)c(=O)c3c4c(sc3n12)CCCC4	.	.	-8	.	.	.
C#CCNC(=O)C1=C[C@@H](c2ccc(C#C)cc2)C[C@@H](OCc2ccc(CO)cc2)O1	/	/	.	/	/	/
CCOC(=O)c1cc(CC)sc1NC(=O)c1cc(OC)c(OC)c(OC)c1	.	.	.	.	.	.
COc1cc(OC)c2ccc(=O)oc2c1C(CCN1CCCC1)c1ccc2c(c1)OCO2 (stereo not given)	/	/	1.1	/	/	/
CCOc1ccc(NCc2nnc(SCc3ccccc3Cl)n2-c2ccccc2)cc1	.	.	-12	.	.	.
c1ccc(-n2ncc3c(NCc4cccs4)ncnc32)cc1	/	/	.	/	/	/
Cc1cc(=O)oc(C)c1C(=O)Nc1ccc2ncccc2c1	.	.	.	125[fluorescence artefact?]	.	.
CCN(CC)S(=O)(=O)c1ccc(Oc2ccccc2)cc1	.	.	.	.	.	.
SMILES	PLK1 inh	PLK1 PBD inh	DAT uptake mod	Rev-RRE block	LYP inh 2	PTPN22 act
Cc1ccc(C(=O)N2CCN(c3ncnc4c3cnn4-c3ccccc3)CC2)cc1	.	.	.	.	.	.
COCc1c(Br)c(C)[nH]c(=O)c1C#N	.	.	1.6	.	.	.
O=C(Nc1ccc2c(c1)OCCO2)c1cc2sccc2n1Cc1ccccc1	.	.	.	.	.	.
CCn1c(CNc2ccc(Cl)cc2)nnc1SCc1ccccc1	.	.	1.8	.	.	.
Nn1cnnc1N/N=C/c1cc(Br)cc(Br)c1O	.	.	/	.	28	.
COc1ccc(OC)c(-n2c(SC)nnc2-c2c[nH]c3ccccc23)c1	67.5	.	.	.	/	/
CCCCN(C(=O)CSc1nnc(Nc2ccc(C)c(C)c2)s1)c1c(N)n(Cc2ccccc2)c(=O)[nH]c1=O	.	.	.	.	26.5	.
CNC(=O)c1[nH]cnc1C(=O)N[C@@H](C)C(=O)OCc1ccccc1	/	/	2.4	/	/	/

From PubChem
